pIC50, pKi: −log10 of the molar value.
Key:
COVID‐19 [1] = conditions: in combination with remdesivir, patients with COVID‐19; cited from earlier work
COVID‐19 [2] = conditions: phase III RUXCOVID study; cited from earlier work
[3] = metabolite identification in dog hepatocytes; format: in vitro ADME
[4] = metabolite identification in human hepatocytes; format: in vitro ADME
[5] = format: physicochemical; conditions: PARI eFlow nebulizer, dose range 0.1–10 mg
JAK = test: cell‐based assays of JAK inhibition; conditions: Homo sapiens, Epithelial cell, read-out: most potent half‐maximal JAK inhibition (IC50) in a cell‐based assay
phase I part B = format: in vivo, human
How it was run: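 Double-blind, randomized, placebo-controlled multiple ascending dose study in healthy adults aged 18–50 (FEV1 ≥80% predicted). Three cohorts of 10 (8 active, 2 placebo) got nebulized 1, 3 or 10 mg or placebo once daily for 7 days, staying in residence through day 9. Monitoring covered exams, vital signs, 12-lead ECGs, spirometry, clinical labs and MedDRA-coded TEAEs; follow-up came 1 week (±2 days) after the last dose.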

JAK2 = JAK2 (Homo sapiens, UniProt O60674); test: biochemical
JAK2, sequence (O60674 849-1124 limits assumed): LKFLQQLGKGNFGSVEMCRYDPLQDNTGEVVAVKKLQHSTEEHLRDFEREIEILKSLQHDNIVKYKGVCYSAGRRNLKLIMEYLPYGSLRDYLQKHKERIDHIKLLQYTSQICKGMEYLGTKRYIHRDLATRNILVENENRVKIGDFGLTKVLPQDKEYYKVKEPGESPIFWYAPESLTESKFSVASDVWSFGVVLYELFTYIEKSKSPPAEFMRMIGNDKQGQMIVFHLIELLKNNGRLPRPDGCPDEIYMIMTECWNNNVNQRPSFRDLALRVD

[6] = metabolism in rat lung S9; format: in vitro ADME; conditions: data on file
Tyk2 = biological target: T1, Tyk2 (Homo sapiens, UniProt P29597); test: biochemical
T1 sequence (P29597 897-1176 limits assumed): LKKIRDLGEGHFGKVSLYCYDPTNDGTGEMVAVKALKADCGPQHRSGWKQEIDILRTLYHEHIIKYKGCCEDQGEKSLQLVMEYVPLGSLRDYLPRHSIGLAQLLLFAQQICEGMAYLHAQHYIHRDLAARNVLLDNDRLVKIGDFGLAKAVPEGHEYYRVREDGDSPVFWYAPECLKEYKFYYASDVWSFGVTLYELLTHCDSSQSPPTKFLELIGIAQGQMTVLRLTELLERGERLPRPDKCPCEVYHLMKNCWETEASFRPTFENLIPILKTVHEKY

elimination in the rat = format: in vivo; conditions: preclinical data
[7] = metabolism in human lung S9; format: in vitro ADME; conditions: data on file
[8] = metabolism in dog lung S9 fractions; format: in vitro ADME; conditions: dog lung S9 fortified with 3'‐phosphate‐5'‐phosphosulfate; data on file
[9] = human plasma protein binding; format: in vitro ADME
[10] = phase I part A plasma pharmacokinetics; format: in vivo, human; conditions: for Tmax / AUC(0-t) / Cmax / Vd/F: human, plasma, inhaled or intranasal
How it was run: (§1)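 Healthy adults got a single nebulized dose (1, 3 or 10 mg). Blood and urine were sampled predose and over 72 h postdose. Plasma and urine PK parameters were estimated per participant and summarized as geometric mean (CV%). Urinary excretion was expressed as cumulative percentage of administered dose.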

[11] = phase I part A urine pharmacokinetics; format: in vivo, human; conditions: geometric mean (CV%)
How it was run: as §1

JAK1 = JAK1 (Homo sapiens, UniProt P23458); test: biochemical
JAK1, sequence (P23458 875-1153 limits assumed): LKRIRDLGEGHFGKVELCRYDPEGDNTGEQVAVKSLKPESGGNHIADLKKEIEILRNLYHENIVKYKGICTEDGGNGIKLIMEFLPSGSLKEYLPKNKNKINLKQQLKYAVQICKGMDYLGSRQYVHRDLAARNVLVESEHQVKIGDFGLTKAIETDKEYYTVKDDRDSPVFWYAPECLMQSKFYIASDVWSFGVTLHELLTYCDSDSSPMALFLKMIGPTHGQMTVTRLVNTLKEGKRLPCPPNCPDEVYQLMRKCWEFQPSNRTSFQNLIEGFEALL

[12] = phase I part B plasma pharmacokinetics; format: in vivo, human; conditions: for DN AUCtau / DN Cmax,ss: dose normalized; for DN AUCtau / DN Cmax,ss / Ctrough,ss: geometric mean (geometric CV%); for AUC / Cmax / Tmax: human, inhaled; for AUC / Cmax / Tmax / Ctrough,ss: plasma
How it was run: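 Healthy adults got nebulized 1, 3 or 10 mg once daily for 7 days. Serial blood was drawn through 24 h after the day-1 dose and from predose through 48 h after the day-7 dose; troughs were drawn predose on days 3–6. Day-7 parameters, including dose-normalized values, were given as geometric mean (geometric CV%). Accumulation ratios were AUCtau/day-1 AUC0-24 and Cmax,ss/day-1 Cmax.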

[13] = tested on: cytokine‐induced STAT6 phosphorylation; test: cytokine‐induced STAT6 phosphorylation in bronchial epithelial cell lines; format: cell-based; conditions: data on file, Theravance Biopharma
[14] = metabolite identification in rat hepatocytes; format: in vitro ADME
phase I part A = format: in vivo, human; conditions: for TEAE Cough / TEAE Dizziness / TEAE Headache / TEAE related to nezulcitinib / Total participants with TEAEs: part A
How it was run: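 Healthy adults aged 18–50 (BMI 18–32 kg/m^2, FEV1 ≥80% predicted) in a double-blind, randomized, placebo-controlled single ascending dose study. Three cohorts of 8 (6 active, 2 placebo) got one nebulized dose of 1, 3 or 10 mg or placebo; a sentinel pair was dosed ≥24 h first. TEAEs were coded by MedDRA, with follow-up 1 week (±2 days) post-dose.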

[15] = one participant, 10 mg, part B, by day 9, deemed not related to study drug
[16] = part B, 1 mg once daily for 7 days (n = 8)
[17] = part B, 3 mg once daily for 7 days (n = 8)
[18] = part B, 10 mg once daily for 7 days (n = 8)
[19] = part B, all nezulcitinib doses, Total (n = 24)
[20] = all nezulcitinib doses, Total (n = 18)
[21] = single inhaled dose 1 mg (n = 6)
[22] = single inhaled dose 3 mg (n = 6)
[23] = single inhaled dose 10 mg (n = 6)

In the case of `CCS(=O)(=O)N1CC(CC#N)(n2cc(-c3ncnc4[nH]ccc34)cn2)C1` [baricitinib], the recovery time (COVID‐19 [1]) is given as “significantly shortened recovery time”.
In the case of `N#CC[C@H](C1CCCC1)n1cc(-c2ncnc3[nH]ccc23)cn1` [ruxolitinib], the primary end point (COVID‐19 [2]) is listed as “did not meet its primary end point”.
In the case of `CCc1cc(O)ccc1-c1ccc2c(-c3nc4c([nH]3)CN(C(C)C)[C@H](C(=O)N3CC(N(C)C)C3)C4)n[nH]c2c1` [Nezulcitinib], the primary metabolite [3] was “sulfation product”, the primary metabolite [4] was “an oxidation, methylation, and glucuronidation product” and the “emitted fine particle dose, of the nominal dose” value [5] was 40%. For the same molecule, the pIC50 (JAK) was 7.90, the “alanine aminotransferase (ALT) elevation” value (phase I part B; [15]) was 3.8 × ULN and the “aspartate aminotransferase (AST) elevation” value (phase I part B; [15]) was “approximately 2.8 × ULN”. The “Moderate or severe TEAEs” value (phase I part B; [16]) was 0 n (%), the “TEAE Cough” value (phase I part B; [16]) was 0 n (%) and the “TEAE Dizziness” value (phase I part B; [16]) was 1 (13) n (%). The “TEAE Headache” value (phase I part B; [16]) was 1 (13) n (%), the “TEAE Lethargy” value (phase I part B; [16]) was 1 (13) n (%) and the “TEAE Medical device site reaction” value (phase I part B; [16]) was 0 n (%). For the same molecule, the “TEAE related to nezulcitinib” value (phase I part B; [16]) was 0 n (%), the “Total participants with TEAEs” value (phase I part B; [16]) was 4 (50) n (%) and the “Moderate or severe TEAEs” value (phase I part B; [17]) was 0 n (%). The “TEAE Cough” value (phase I part B; [17]) was 2 (25) n (%), the “TEAE Dizziness” value (phase I part B; [17]) was 1 (13) n (%) and the “TEAE Headache” value (phase I part B; [17]) was 3 (38) n (%). For the same molecule, the “TEAE Lethargy” value (phase I part B; [17]) was 0 n (%), the “TEAE Medical device site reaction” value (phase I part B; [17]) was 0 n (%) and the “TEAE related to nezulcitinib” value (phase I part B; [17]) was 0 n (%). The “Total participants with TEAEs” value (phase I part B; [17]) was 3 (38) n (%), the “Moderate or severe TEAEs” value (phase I part B; [18]) was 2 (25) n (%) and the “TEAE Cough” value (phase I part B; [18]) was 3 (38) n (%). For the same molecule, the “TEAE Dizziness” value (phase I part B; [18]) was 1 (13) n (%), the “TEAE Headache” value (phase I part B; [18]) was 0 n (%) and the “TEAE Lethargy” value (phase I part B; [18]) was 0 n (%). The “TEAE Medical device site reaction” value (phase I part B; [18]) was 1 (13) n (%), the “TEAE related to nezulcitinib” value (phase I part B; [18]) was 1 (13) n (%) and the “Total participants with TEAEs” value (phase I part B; [18]) was 6 (75) n (%). For the same molecule, the “TEAE Cough” value (phase I part B; [19]) was 5 (21) n (%), the “TEAE Dizziness” value (phase I part B; [19]) was 3 (13) n (%) and the “TEAE Headache” value (phase I part B; [19]) was 4 (17) n (%). The “TEAE Lethargy” value (phase I part B; [19]) was 1 (4) n (%), the “TEAE Medical device site reaction” value (phase I part B; [19]) was 1 (4) n (%) and the “TEAE related to nezulcitinib” value (phase I part B; [19]) was 1 (4) n (%). For the same molecule, the “Total participants with TEAEs” value (phase I part B; [19]) was 13 (54) n (%), the “changes from baseline in vital sign and ECG assessments” value (phase I part B; parts A and B) was “No clinically significant changes” and the “severe or serious AEs” value (phase I part B; parts A and B) was “No severe or serious AEs”. For the same molecule, the tolerability (phase I part B; single daily doses up to 10 mg for 7 days, healthy participants) was “generally well‐tolerated”, the pKi (JAK2) was 10.60 and the “metabolic stability in lung S9” value [6] was “relatively stable”. The pKi (Tyk2) was 9.20, the “amount eliminated in the urine and bile as unchanged compound” value (elimination in the rat) was “minor amount” and the “metabolic stability in lung S9” value [7] was “relatively stable”. The “metabolic stability in lung S9” value [8] was “extensive conversion to the sulfation product”, the fraction unbound [9] was 0.019 and the Tmax [10] was about 1 h. For the same molecule, the AUC(0-t) ([10]; 1 mg) was 18.7 ng·h/mL, the Cmax ([10]; 1 mg) was 5.5 ng/mL and the Vd/F ([10]; 1 mg) was 1390 L. It also gave an AUC(0-t) ([10]; 3 mg) of 45.2 ng·h/mL, a Cmax ([10]; 3 mg) of 13.8 ng/mL and a Tmax ([10]; 3 mg) of 1 h. It also gave a Vd/F ([10]; 3 mg) of 2300 L, an AUC(0-t) ([10]; 10 mg) of 157 ng·h/mL and a Cmax ([10]; 10 mg) of 47.3 ng/mL. The Tmax ([10]; 10 mg) was 1 h, the Vd/F ([10]; 10 mg) was 2200 L and the “dose proportionality of plasma exposures (Cmax and AUC0‐t)” value ([10]; part A, single dose 1, 3, 10 mg) was “increased proportionally”. The “Cum%Dose (cumulative percentage of administered dose excreted)” value ([11]; single inhaled dose 1 mg) was 0.97 (38.3) %, the “Cum%Dose (cumulative percentage of administered dose excreted)” value ([11]; single inhaled dose 3 mg) was 0.72 (17.5) % and the “Cum%Dose (cumulative percentage of administered dose excreted)” value ([11]; single inhaled dose 10 mg) was 0.84 (41.6) %. For the same molecule, the pKi (JAK1) was 10.30, the “DN AUCtau” value ([12]; part B day 7, 1 mg once daily) was 21.0 (25.7) ng•h/ml/mg and the “DN Cmax,ss” value ([12]; part B day 7, 1 mg once daily) was 5.6 (24.1) ng/ml/mg. For the same molecule, the “DN AUCtau” value ([12]; part B day 7, 3 mg once daily) was 17.2 (32.5) ng•h/ml/mg, the “DN Cmax,ss” value ([12]; part B day 7, 3 mg once daily) was 5.9 (42.6) ng/ml/mg and the “DN AUCtau” value ([12]; part B day 7, 10 mg once daily) was 17.8 (65.0) ng•h/ml/mg. The “DN Cmax,ss” value ([12]; part B day 7, 10 mg once daily) was 5.0 (46.4) ng/ml/mg, the AUC ([12]; 1 mg) was 21 ng·h/mL and the Cmax ([12]; 1 mg) was 5.6 ng/mL. The Tmax ([12]; 1 mg) was 1 h, the AUC ([12]; 3 mg) was 51.6 ng·h/mL and the Cmax ([12]; 3 mg) was 17.6 ng/mL. The Tmax ([12]; 3 mg) was 1 h, the AUC ([12]; 10 mg) was 178 ng·h/mL and the Cmax ([12]; 10 mg) was 49.6 ng/mL. The Tmax ([12]; 10 mg) was 1 h, the “dose proportionality of plasma exposures (Cmax and AUC0–t)” value ([12]; part B, 7 days of once‐daily dosing 1, 3, 10 mg) was “increased proportionally” and the “time to steady‐state plasma concentrations” value ([12]; part B, once‐daily dosing, from daily plasma trough concentrations) was at most 4 days. For the same molecule, the “Ctrough,ss” value ([12]; part B day 7, 1 mg once daily) was 0.2 (29.5) ng/ml, the “Ctrough,ss” value ([12]; part B day 7, 3 mg once daily) was 0.3 (39.0) ng/ml and the “Ctrough,ss” value ([12]; part B day 7, 10 mg once daily) was 1.1 (83.6) ng/ml. For the same molecule, the “inhibition of cytokine‐induced STAT6 phosphorylation” value [13] was “inhibits”, the primary metabolite [14] was “sulfation product” and the “TEAE Cough” value (phase I part A; [20]) was 2 (11) n (%). The “TEAE Dizziness” value (phase I part A; [20]) was 2 (11) n (%), the “TEAE Headache” value (phase I part A; [20]) was 1 (6) n (%) and the “TEAE related to nezulcitinib” value (phase I part A; [20]) was 0 n (%). The “Total participants with TEAEs” value (phase I part A; [20]) was 6 (33) n (%), the “TEAE Cough” value (phase I part A; [21]) was 1 (17) n (%) and the “TEAE Dizziness” value (phase I part A; [21]) was 1 (17) n (%). The “TEAE Headache” value (phase I part A; [21]) was 1 (17) n (%), the “TEAE related to nezulcitinib” value (phase I part A; [21]) was 0 n (%) and the “Total participants with TEAEs” value (phase I part A; [21]) was 4 (67) n (%). For the same molecule, the “TEAE Cough” value (phase I part A; [22]) was 0 n (%), the “TEAE Dizziness” value (phase I part A; [22]) was 0 n (%) and the “TEAE Headache” value (phase I part A; [22]) was 0 n (%). For the same molecule, the “TEAE related to nezulcitinib” value (phase I part A; [22]) was 0 n (%), the “Total participants with TEAEs” value (phase I part A; [22]) was 0 n (%) and the “TEAE Cough” value (phase I part A; [23]) was 1 (17) n (%). For the same molecule, the “TEAE Dizziness” value (phase I part A; [23]) was 1 (17) n (%), the “TEAE Headache” value (phase I part A; [23]) was 0 n (%) and the “TEAE related to nezulcitinib” value (phase I part A; [23]) was 0 n (%). For the same molecule, the “Total participants with TEAEs” value (phase I part A; [23]) was 2 (33) n (%) and the tolerability (phase I part A; single inhaled dose, healthy participants) was “generally well‐tolerated”.

From article PMC8444931 (Clinical and Translational Science, 2021)
